{
  "source": "ChEMBL document CHEMBL1153862",
  "about": "“Design, synthesis and biological evaluation of novel fluorinated docetaxel analogues” (Eur J Med Chem, 2009)",
  "key": {"SK-OV-3": {"tested_on": "SK-OV-3", "assay": "Cytotoxicity against human SKOV3 cells after 72 hrs by SRB assay", "type": "functional, cell-based", "conditions": "SK-OV-3, 72 h", "how_it_was_run": "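SK-OV-3 ovarian cells were grown in RPMI 1640 with 10% FBS at 37 °C and 5% CO2, seeded at 0.4–1.0 × 10⁴ cells/well and treated after 24 h. Compounds were dissolved in DMSO (≤0.1% final) and tested at at least five concentrations for 72 h. Growth was read by SRB at OD 520 nm; tests were run 3 times in quadruplicate. IC50 came from survival-versus-concentration curves.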"}, "A549 [1]": {"tested_on": "A549", "assay": "Antitumor activity against human A549 cells xenografted BALB/cA mouse at 12 mg/kg, iv relative to control", "type": "functional", "how_it_was_run": "(§1)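 A549 NSCLC cells were injected s.c. into BALB/cA nude mice (18 ± 3 g, 6 per group). After 2–3 passages, tumors were grafted s.c. at the right oxter. Once tumors were palpable (about 100–300 mm³ in methods; 80–150 mm³ in table footnote), mice were randomized to untreated, docetaxel or treated groups, dosed i.v., and measured by calipers 3 times weekly. T/C% = mean treated/mean control tumor volume × 100, read at day 14.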"}, "A549 [2]": {"tested_on": "A549", "assay": "Antitumor activity against human A549 cells xenografted BALB/cA mouse at 16 mg/kg, iv relative to control", "type": "functional", "how_it_was_run": "as §1"}, "Mus musculus [3]": {"tested_on": "Mus musculus", "assay": "Toxicity in BALB/cA nude mouse assessed as change in body weight at 12 mg/kg, iv", "conditions": "in vivo"}, "Mus musculus [4]": {"tested_on": "Mus musculus", "assay": "Toxicity in BALB/cA nude mouse assessed as survival at 12 mg/kg, iv", "conditions": "in vivo"}, "[5]": {"assay": "Toxicity in Kunming mouse assessed as survival", "type": "organism-based", "conditions": "in vivo", "how_it_was_run": "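Healthy Kunming mice of both sexes, 18–22 g, split into 7 weight-matched groups of 10. Single i.p. dose at 92.0, 115.0, 143.0, 179.0, 224.0, 280.0 or 350.0 mg/kg. Behaviour, body weight and deaths recorded over 14 days. LD₅₀ with 95% confidence limits derived by the Bliss method.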"}, "Mus musculus [6]": {"tested_on": "Mus musculus", "assay": "Toxicity in BALB/cA nude mouse assessed as change in body weight at 16 mg/kg, iv", "conditions": "in vivo"}, "Mus musculus [7]": {"tested_on": "Mus musculus", "assay": "Toxicity in BALB/cA nude mouse assessed as survival at 16 mg/kg, iv", "conditions": "in vivo"}, "Mus musculus [8]": {"tested_on": "Mus musculus", "assay": "Toxicity in BALB/cA nude mouse assessed as change in body weight at 18 mg/kg, iv", "conditions": "in vivo"}, "A549 [9]": {"tested_on": "A549", "assay": "Antitumor activity against human A549 cells xenografted BALB/cA mouse at 18 mg/kg, iv relative to control", "type": "functional", "how_it_was_run": "as §1"}, "Mus musculus [10]": {"tested_on": "Mus musculus", "assay": "Toxicity in BALB/cA nude mouse assessed as survival at 18 mg/kg, iv", "conditions": "in vivo"}},
  "data": [
    {"smiles": "CC(=O)O[C@@]12CO[C@@H]1C[C@H](O)[C@@]1(C)C(=O)[C@H](O)C3=C(C)[C@@H](OC(=O)[C@H](O)[C@@H](NC(=O)OC(C)(C)CF)c4ccccc4)C[C@@](O)([C@@H](OC(=O)c4ccccc4)[C@H]21)C3(C)C", "values": [
      {"measurement": "IC50", "setting": "SK-OV-3", "value": 3.8, "unit": "nM"},
      {"measurement": "T/C", "setting": "A549 [1]", "value": 41.5, "unit": "%"},
      {"measurement": "T/C", "setting": "A549 [2]", "value": 37.9, "unit": "%"},
      {"measurement": "Activity", "setting": "Mus musculus [3]", "value": -19.1, "unit": "%"},
      {"measurement": "Activity", "setting": "Mus musculus [4]", "value": "Non-toxic"},
      {"measurement": "LD50", "setting": "[5]", "value": 74.1, "unit": "mg/kg"},
      {"measurement": "Activity", "setting": "Mus musculus [6]", "value": -22, "unit": "%"},
      {"measurement": "Activity", "setting": "Mus musculus [7]", "value": "Non-toxic"}
    ]},
    {"smiles": "CC(=O)O[C@@]12CO[C@@H]1C[C@H](O)[C@@]1(C)C(=O)[C@H](O)C3=C(C)[C@@H](OC(=O)[C@H](O)[C@@H](NC(=O)OC(C)(C)C(F)(F)F)c4ccccc4)C[C@@](O)([C@@H](OC(=O)c4cccc(F)c4)[C@H]21)C3(C)C", "values": [
      {"measurement": "IC50", "setting": "SK-OV-3", "value": 34, "unit": "nM"}
    ]},
    {"smiles": "CC(=O)O[C@@]12CO[C@@H]1C[C@H](O)[C@@]1(C)C(=O)[C@H](O)C3=C(C)[C@@H](OC(=O)[C@H](O)[C@@H](NC(=O)OC(C)(C)CF)c4ccccc4)C[C@@](O)([C@@H](OC(=O)c4cccc(F)c4)[C@H]21)C3(C)C", "values": [
      {"measurement": "IC50", "setting": "SK-OV-3", "value": 0.03, "unit": "nM"},
      {"measurement": "T/C", "setting": "A549 [1]", "value": 53.7, "unit": "%"},
      {"measurement": "Activity", "setting": "Mus musculus [8]", "value": -31.3, "unit": "%"},
      {"measurement": "Activity", "setting": "Mus musculus [3]", "value": -18, "unit": "%"},
      {"measurement": "Activity", "setting": "Mus musculus [4]", "value": "Non-toxic"},
      {"measurement": "T/C", "setting": "A549 [9]", "value": 30.2, "unit": "%"},
      {"measurement": "Activity", "setting": "Mus musculus [10]", "value": "Non-toxic"}
    ]},
    {"smiles": "CC(=O)O[C@@]12CO[C@@H]1C[C@H](O)[C@@]1(C)C(=O)[C@H](O)C3=C(C)[C@@H](OC(=O)[C@H](O)[C@@H](NC(=O)OC(C)(C)C(F)(F)F)c4ccccc4)C[C@@](O)([C@@H](OC(=O)c4ccccc4)[C@H]21)C3(C)C", "values": [
      {"measurement": "IC50", "setting": "SK-OV-3", "value": 0.01, "unit": "nM"},
      {"measurement": "T/C", "setting": "A549 [1]", "value": 91.8, "unit": "%"},
      {"measurement": "Activity", "setting": "Mus musculus [8]", "value": -9.7, "unit": "%"},
      {"measurement": "Activity", "setting": "Mus musculus [3]", "value": 0, "unit": "%"},
      {"measurement": "Activity", "setting": "Mus musculus [4]", "value": "Non-toxic"},
      {"measurement": "T/C", "setting": "A549 [9]", "value": 72, "unit": "%"},
      {"measurement": "Activity", "setting": "Mus musculus [10]", "value": "Non-toxic"}
    ]},
    {"smiles": "CC(=O)O[C@@]12CO[C@@H]1C[C@H](O)[C@@]1(C)C(=O)[C@H](O)C3=C(C)[C@@H](OC(=O)[C@H](O)[C@@H](NC(=O)OC(C)(C)C(F)F)c4ccccc4)C[C@@](O)([C@@H](OC(=O)c4ccccc4)[C@H]21)C3(C)C", "values": [
      {"measurement": "IC50", "setting": "SK-OV-3", "value": 0.02, "unit": "nM"},
      {"measurement": "T/C", "setting": "A549 [1]", "value": 91.5, "unit": "%"},
      {"measurement": "Activity", "setting": "Mus musculus [8]", "value": -7.7, "unit": "%"},
      {"measurement": "Activity", "setting": "Mus musculus [3]", "value": 0, "unit": "%"},
      {"measurement": "Activity", "setting": "Mus musculus [4]", "value": "Non-toxic"},
      {"measurement": "T/C", "setting": "A549 [9]", "value": 83.5, "unit": "%"},
      {"measurement": "Activity", "setting": "Mus musculus [10]", "value": "Non-toxic"}
    ]},
    {"smiles": "CC(=O)O[C@@]12CO[C@@H]1C[C@H](O)[C@@]1(C)C(=O)[C@H](O)C3=C(C)[C@@H](OC(=O)[C@H](O)[C@@H](NC(=O)OC(C)(C)C(F)F)c4ccccc4)C[C@@](O)([C@@H](OC(=O)c4cccc(F)c4)[C@H]21)C3(C)C", "values": [
      {"measurement": "IC50", "setting": "SK-OV-3", "value": 0.05, "unit": "nM"},
      {"measurement": "T/C", "setting": "A549 [1]", "value": 51.7, "unit": "%"},
      {"measurement": "Activity", "setting": "Mus musculus [8]", "value": -26.7, "unit": "%"},
      {"measurement": "Activity", "setting": "Mus musculus [3]", "value": -16.5, "unit": "%"},
      {"measurement": "Activity", "setting": "Mus musculus [4]", "value": "Non-toxic"},
      {"measurement": "T/C", "setting": "A549 [9]", "value": 24.4, "unit": "%"},
      {"measurement": "Activity", "setting": "Mus musculus [10]", "value": "Non-toxic"}
    ]},
    {"smiles": "CC(=O)O[C@@]12CO[C@@H]1C[C@H](O)[C@@]1(C)C(=O)[C@H](O)C3=C(C)[C@@H](OC(=O)[C@H](O)[C@@H](NC(=O)OC(C)(C)C)c4ccccc4)C[C@@](O)([C@@H](OC(=O)c4ccccc4)[C@H]21)C3(C)C.O.O.O", "note": "[DOCETAXEL]", "values": [
      {"measurement": "IC50", "setting": "SK-OV-3", "value": 3.4, "unit": "nM"},
      {"measurement": "T/C", "setting": "A549 [1]", "value": 43, "unit": "%"},
      {"measurement": "Activity", "setting": "Mus musculus [3]", "value": -19.6, "unit": "%"},
      {"measurement": "Activity", "setting": "Mus musculus [4]", "value": "Non-toxic"}
    ]}
  ]
}
